In all, about 320,000 compounds went through this assay and about 200 (0.062%) were called active.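 Rule for the calls: active = activation above that plate's cutoff, the mean activation of tested compounds plus 3 SD (cut at about 6.6% in these data, passing the limit was not always enough); inactive = the rest.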 This excerpt belongs to a sample that is enriched for actives.
Molecular target: Oxytocin receptor (Homo sapiens) (UniProt P30559)
Experiment: enhancers of oxytocin-evoked OXTR calcium signal – fluorescence, CHO-OTR cells, Fluo-8 calcium, primary screen (AID 2445);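 note: 100% uses oxytocin at 75 nM as the full agonist control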
Conditions: Fluo-8 calcium fluorescence, potentiator mode, at 3 µM, active compounds read high, 0% = oxytocin EC15, 100% = EC100
In short: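 test system = CHO-OTR cells, human receptor | compound = single-point 3.0 µM | schedule = 6 min compound pre-incubation at room temperature, 100 s kinetic read | signal = Fluo-8 no-wash calcium dye fluorescence, excitation 470-495 nm, emission 515-575 nm | repeats = single well per compound, singlicate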

Chain of Oxytocin receptor (Homo sapiens) (P30559 whole entry, looked up): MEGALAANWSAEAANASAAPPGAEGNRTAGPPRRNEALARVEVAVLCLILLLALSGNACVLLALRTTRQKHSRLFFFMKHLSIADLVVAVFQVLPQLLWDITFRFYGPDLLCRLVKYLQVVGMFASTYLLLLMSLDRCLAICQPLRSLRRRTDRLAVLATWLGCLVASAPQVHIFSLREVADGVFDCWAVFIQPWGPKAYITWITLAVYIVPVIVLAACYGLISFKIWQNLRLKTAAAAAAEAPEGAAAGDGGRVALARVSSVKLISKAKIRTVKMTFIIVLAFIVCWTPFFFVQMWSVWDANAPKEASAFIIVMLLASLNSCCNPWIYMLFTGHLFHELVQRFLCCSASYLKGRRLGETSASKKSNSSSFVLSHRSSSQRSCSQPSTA

Compound | activation
COc1ccc(S(=O)(=O)N2CCOC2CNC(=O)C(=O)NCc2ccncc2)cc1C (centres undefined) | 2.91% (inactive)
O=C(NCC(c1ccco1)N1CCc2ccccc21)c1cccc(F)c1 (centres undefined) | -9.25% (inactive)
COc1ccc2c(c1)CC[C@@H]1[C@@H]2CC[C@]2(C)C(=O)CC[C@@H]12 | -6.25% (inactive)
CSc1ncccc1C(=O)OCc1ccc(Br)cc1 | -14.7% (inactive)
O=C(CCc1nnc2ccc(NCc3ccccc3Cl)nn12)NCC1CCN(C2CCCC2)C1 (centres undefined) | -8.06% (inactive)
CN(C(=O)c1cccc(NC(=O)Cc2ccc([N+](=O)[O-])cc2)c1)C1CCC1 | -0.31% (inactive)
CC(CNC(=O)c1ccc(N)cc1)NC(=O)c1ccc(N)cc1 (centres undefined) | -7.37% (inactive)
COc1ccc(NC(=O)CCNS(=O)(=O)c2ccc3c(c2)c(=O)n(C)c(=O)n3C)cc1OC | -4.46% (inactive)
CCOc1ccccc1Nc1nnc(SCC(=O)NCC2CCCO2)s1 (centres undefined) | 0.07% (inactive)
CC(=O)c1ccc(OCC(O)CN2CCN(S(=O)(=O)c3cccc(Br)c3)CC2)cc1 (centres undefined) | -10.6% (inactive)
O=C(NC1CCCCCCC1)c1cccs1 | -9.53% (inactive)
COc1cc(OC)cc(C(=O)N[C@H](C(=O)NNC(=O)c2ccc(Br)cc2)C(C)C)c1 | 0.41% (inactive)
O=C(OCCN1C(=O)c2ccccc2C1=O)[C@@H]1CC(O)CN1S(=O)(=O)c1ccccc1[N+](=O)[O-] (some centres undefined) | -5.05% (inactive)
CCc1c(SCCC(=O)O)nc2ccccc2c1C | 2.81% (inactive)
Cc1nc2cc(NCc3cccs3)ccc2n1C | -14.8% (inactive)
COc1ccc(CCNC(=O)CCc2cn(C)c3ccccc23)c(OC)c1 | -6.44% (inactive)
COc1ccc(Br)c2c1C(=O)CC2 | -5.51% (inactive)
CCCCn1c(N)c(N2CCOCC2)c(=O)n(CC(=O)NCCc2ccccc2)c1=O | 14.8% (active)
N#Cc1c(NC(=O)C2CCCO2)sc2c1CCCCC2 (centres undefined) | -9.34% (inactive)
CCc1nn(CCCC(=O)NCc2ccc(C)cc2)c(=O)c2cc3occc3n12 | -17.3% (inactive)

Compound | activation
COc1cc2c(cc1OC)C(=O)NCC(C)(C)O2 | 0.49% (inactive)
[O-][n+]1ccc(OCc2ccccc2)cc1 | -0.76% (inactive)
Cc1cc(C)c2c(c1)c(C)cc1nnc(SCC(=O)NCc3ccco3)n12 | -0.06% (inactive)
CCOc1ccc(C(=O)Nc2cc(Cl)ccc2-n2cncn2)cc1OC | 3.32% (inactive)
CCCOc1ccccc1C1CC(=O)Nc2cc3c(cc21)OCO3 (centres undefined) | -15.5% (inactive)
Cc1ccccc1-c1cc(C(=O)NCc2cccs2)n(CC2CC(c3cccnc3)=NO2)n1 (centres undefined) | -4.56% (inactive)
Cc1ccc(N2C(=O)CN=C2Nc2nc(C)cc(C)n2)cc1 | -1.27% (inactive)
CCOc1ccc(CNC(=O)CCC(=O)N2CCSc3ccccc32)cc1 | -5.95% (inactive)
OCCN1CCOCCOCCN(CCO)CCN(CCO)CC1 | -14% (inactive)
Cc1c(CN2CCC(CO)(CCOc3ccccc3)CC2)[nH]c2ccc(Cl)cc12 | -15% (inactive)
COc1ccc(SCc2noc(C(=O)NCC3CCCO3)c2C(=O)O)cc1 (centres undefined) | 3.88% (inactive)
COc1cc(NC(=O)COC(=O)c2ccc([N+](=O)[O-])s2)cc(OC)c1OC | -5.07% (inactive)
Cc1ccc(S(=O)(=O)Nc2nc(CN3CCOCC3)nc3sc(C)c(C)c23)cc1 | 4.74% (inactive)
CCOc1cc(C2/C(=C(/O)c3ccc(S(=O)(=O)N4CCCCC4)cc3)C(=O)C(=O)N2CCOC)ccc1O (centres undefined) | -8.45% (inactive)
CSc1cccc(NC(=O)CSc2ccccc2)c1 | -15.7% (inactive)
Cc1ccc(S(=O)(=O)N(CCCN(C)C)Cc2ccc3c(c2)OCO3)cc1 | -1.86% (inactive)
CN(C)c1cc(N)c2ccccc2n1 (tested in a mixture with another compound) | -14.8% (inactive)
CCC(C)N(C(=O)COC(=O)C1C(C(=O)OC)=C(C)NC(C)=C1C(=O)OC)C1CCS(=O)(=O)C1 (centres undefined) | -7.92% (inactive)
CC(OC(=O)c1c(F)cccc1F)C(=O)NCCC1=CCCCC1 (centres undefined) | -1.25% (inactive)
Cc1cccc(OCC(O)CN2CCN(S(=O)(=O)c3ccc(C)cc3C)CC2)c1 (centres undefined) | -12% (inactive)

Compound | activation
COC(=O)C1CCN(C(=O)COC(=O)c2cc(S(=O)(=O)N3CCOCC3)ccc2C)CC1 | -5.03% (inactive)
O=C(Nc1ccc2c(c1)OCO2)C1CC(c2c(F)cccc2Cl)=NO1 (centres undefined) | -1.98% (inactive)
O=C(COC(=O)CCc1nc2ccccc2c(=O)[nH]1)Nc1ccc(N2CCOCC2)cc1 | -2.47% (inactive)
COc1ccc(N(C(=O)c2snc(C(N)=O)c2N)C(C(=O)NC2CCCC2)c2ccc(C)o2)c(OC)c1 (centres undefined) | -3.04% (inactive)
Cc1ccccc1Cn1c2ccccc2c2cnn(CC(=O)NCc3ccco3)c(=O)c21 | 1.81% (inactive)
Nc1ccc(SCCN2C(=O)c3ccccc3C2=O)cc1 | -2.44% (inactive)
COc1cc2c(cc1OC)C(c1ccc(C)o1)CC(=O)N2 (centres undefined) | 6.71% (active)
Cn1cccc1C(=O)N1CCc2ccccc2C1 | -4.4% (inactive)
CC(C)CCn1c(CN(C)Cc2ccccc2)nc2c1c(=O)n(C)c(=O)n2C | -2.79% (inactive)
O=C(Nc1ccc(F)cc1F)N1CCCN(CCOc2ccccc2)CC1 | -5.95% (inactive)
O=C(C1CCN(C2CCN(Cc3cccc4c3OCO4)CC2)CC1)N1CCOCC1 | -0.07% (inactive)
O=C(Nc1ccc(F)cc1)C1CCN(C(=O)c2ccc([N+](=O)[O-])cc2)CC1 | -7.48% (inactive)
O=C(COC(=O)c1cc(S(=O)(=O)N2CCOCC2)ccc1Cl)NCCc1ccccc1 | -5.23% (inactive)
COc1cccc(N2CCN(c3ccc4nnc(CCC(=O)N5CCN(C)CC5)n4n3)CC2)c1 | -0.01% (inactive)
CC1CCC2CCCCC2N1C(=O)c1cc([N+](=O)[O-])cc([N+](=O)[O-])c1 (centres undefined) | -6.56% (inactive)
CCOC(=O)N1CCN(Cc2oc(CO)cc(=O)c2O)CC1 | -9.68% (inactive)
COc1ccccc1CNS(=O)(=O)CC12CCC(CC1=O)C2(C)C (centres undefined) | -12.6% (inactive)
CC1CCCCC12NC(=O)N(CC(=O)Nc1ccc(S(=O)(=O)Nc3ncccn3)cc1)C2=O (centres undefined) | 1.55% (inactive)
Cc1cc(C)cc(NC(=O)CN2C(=O)c3ccccc3C2=O)c1 | -3.2% (inactive)
